In paper PMC9780517 (Experimental and Therapeutic Medicine, 2022):
“Also recorded” adds a separate entry of the source.

What was measured:
hiPSC-CMs [1] = test: Myocardial cell activity; format: cell-based, human; conditions: for Effect on Ampl (cell activity / cell viability) / Effect on BPM (beats per minute): concentration relative to ETPC
Outline: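 Human iPSC-derived cardiomyocytes (mostly ventricular; four batches) were grown 14-21 days on fibronectin-coated impedance/field-potential sensor plates at 37°C, 5% CO2. The medium was changed on dosing day, and test compound was added 3-4 h later, with 0.1% DMSO as control. Reads were taken every 30 min for 2 h, then every 2 h for >24 h. There were 3-4 concentrations, triplicate wells each. Ampl and BPM were normalized to pre-dose values.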

hiPSC-CMs [2] = test: Field potential; format: cell-based, human; conditions: for FPDc prolongation (in words): concentration relative to ETPC
[3] = ref 21 (Blinova et al); cited from earlier work

Row | SMILES | Effect on Ampl (cell activity / cell viability) (hiPSC-CMs [1]) | Effect on BPM (beats per minute) (hiPSC-CMs [1]) | Arrhythmia-like waveforms (in words) (hiPSC-CMs [2]) | also measured
1 | COc1ccc(CCN2CCC(Nc3nc4ccccc4n3Cc3ccc(F)cc3)CC2)cc1 [Astemizole] | decreased the activity of cardiomyocytes at a concentration higher than ETPC | decrease BPM | caused arrhythmia-like waveforms | 
2 | CN1CCN(CCCCN2C(=O)CN(/N=C/c3ccc(-c4ccc(Cl)cc4)o3)C2=O)CC1 [Azimilide] |  |  | induce arrhythmia-like waveforms | FPDc prolongation (in words) (hiPSC-CMs [2]): FPDc prolongation at concentrations lower than ETPC
3 | CN(C)CCCN1c2ccccc2Sc2ccc(Cl)cc21 [Chlorpromazine] | decreased the activity of cardiomyocytes at a concentration higher than ETPC | decrease BPM |  | Predicted risk, LR model of Blinova et al [3]: low-risk
4 | COc1cc(N)c(Cl)cc1C(=O)NC1CCN(CCCOc2ccc(F)cc2)CC1OC (stereo not drawn) [Cisapride] | decreased the activity of cardiomyocytes at a concentration higher than ETPC | decrease BPM |  | 
5 | CC[C@H]1OC(=O)[C@H](C)[C@@H](O[C@H]2C[C@@](C)(OC)[C@@H](O)[C@H](C)O2)[C@H](C)[C@@H](O[C@@H]2O[C@H](C)C[C@H](N(C)C)[C@H]2O)[C@](C)(OC)C[C@@H](C)C(=O)[C@H](C)[C@@H](O)[C@]1(C)O [Clarithromycin] | decreased the activity of cardiomyocytes at a concentration higher than ETPC | decrease BPM |  | FPDc prolongation (in words) (hiPSC-CMs [2]): no FPDc prolongation was observed; also recorded: FPDc showed shortening; FPDc prolongation at the highest concentration (hiPSC-CMs [2]; highest concentration of 100 µM, repeated in triplicate): no FPDc prolongation was observed
6 | CN1CCN(C2=Nc3cc(Cl)ccc3Nc3ccccc32)CC1 [Clozapine] |  |  | caused arrhythmia-like waveforms | Concentration at which FPDc prolongation was observed (hiPSC-CMs [2]): 42 % of the ETPC
7 | COc1ccc([C@@H]2Sc3ccccc3N(CCN(C)C)C(=O)[C@@H]2OC(C)=O)cc1 [Diltiazem] | decreased the activity of cardiomyocytes at a concentration higher than ETPC | BPM was decreased |  | 
8 | CC(C)N(CCC(C(N)=O)(c1ccccc1)c1ccccn1)C(C)C (stereo not drawn) [Disopyramide] | decreased cell activity at concentrations less than ETPC |  | induce arrhythmia-like waveforms | FPDc prolongation (in words) (hiPSC-CMs [2]): FPDc prolongation at concentrations lower than ETPC
9 | CN(CCOc1ccc(NS(C)(=O)=O)cc1)CCc1ccc(NS(C)(=O)=O)cc1 [Dofetilide] |  |  | no arrhythmia-like events were observed; also recorded: No arrhythmia-like waveforms were observed | Beating of the cells at the maximum concentration (hiPSC-CMs [1]; 0.3 µm (150 times of the ETPC)): cells stopped beating; Concentration at which arrhythmia-like waveforms were observed (hiPSC-CMs [2]): > 150 times of the ETPC; FPDc prolongation (in words) (hiPSC-CMs [2]): FPDc prolongation at concentrations higher than ETPC
10 | O=c1[nH]c2ccccc2n1CCCN1CCC(n2c(=O)[nH]c3cc(Cl)ccc32)CC1 [Domperidone] |  |  | caused arrhythmia-like waveforms | 
11 | O=C(CCCN1CC=C(n2c(=O)[nH]c3ccccc32)CC1)c1ccc(F)cc1 [Droperidol] | decreased the activity of cardiomyocytes at a concentration higher than ETPC | decrease BPM | caused arrhythmia-like waveforms | 
12 | O=C(NCC1CCCCN1)c1cc(OCC(F)(F)F)ccc1OCC(F)(F)F (stereo not drawn) [Flecainide] |  |  |  | Concentration at which arrhythmia-like waveforms were observed (hiPSC-CMs [2]): 1.33 times of the ETPC
13 | CCCCCCCN(CC)CCCC(O)c1ccc(NS(C)(=O)=O)cc1 (stereo not drawn) [Ibutilide] | decreased cell activity at concentrations less than ETPC | BPM decrease at concentrations less than ETPC | induce arrhythmia-like waveforms | Concentration at which arrhythmia-like waveforms were observed (hiPSC-CMs [2]): 10 % of the ETPC; FPDc prolongation (in words) (hiPSC-CMs [2]): FPDc prolongation at concentrations lower than ETPC
14 | CCOC(=O)N1CCC(=C2c3ccc(Cl)cc3CCc3cccnc32)CC1 [Loratadine] | decreased the activity of cardiomyocytes at a concentration higher than ETPC |  |  | 
15 | CCC(=O)C(CC(C)N(C)C)(c1ccccc1)c1ccccc1 (stereo not drawn) [Methadone] | decreased the cell activity of cardiomyocytes at concentrations greater than ETPC | decreased BPM at a concentration greater than ETPC |  | 
16 | COCCc1ccc(OCC(O)CNC(C)C)cc1 (stereo not drawn) [Metoprolol] | decreased the activity of cardiomyocytes at a concentration higher than ETPC | BPM was decreased |  | Concentration at which FPDc prolongation was observed (hiPSC-CMs [2]): 6 % of the ETPC
17 | Cc1cccc(C)c1OCC(C)N (stereo not drawn) [Mexiletine] | decreased the activity of cardiomyocytes at a concentration higher than ETPC | BPM was decreased |  | Concentration at which FPDc prolongation was observed (hiPSC-CMs [2]): 1.2 times of the ETPC
18 | COc1c(N2C[C@@H]3CCCN[C@@H]3C2)c(F)cc2c(=O)c(C(=O)O)cn(C3CC3)c12 [Moxifloxacin] |  | decreased BPM at a concentration greater than ETPC |  | 
19 | NC(=O)c1cccnc1 [Nicotinamide] | decreased the cell activity of cardiomyocytes at concentrations greater than ETPC | decreased BPM |  | 
20 | COC(=O)C1=C(C)NC(C)=C(C(=O)OC)C1c1ccccc1[N+](=O)[O-] [Nifedipine] | decreased the activity of cardiomyocytes at a concentration higher than ETPC |  |  | 
21 | CCOC(=O)C1=C(C)NC(C)=C(C(=O)OC)C1c1cccc([N+](=O)[O-])c1 (stereo not drawn) [Nitrendipine] | decreased the activity of cardiomyocytes at a concentration higher than ETPC |  |  | Concentration at which arrhythmia-like waveforms were observed (hiPSC-CMs [2]): 331.1 times of the ETPC
22 | Cc1nccn1CC1CCc2c(c3ccccc3n2C)C1=O (stereo not drawn) [Ondansetron] | decreased the activity of cardiomyocytes at a concentration higher than ETPC | decrease BPM | caused arrhythmia-like waveforms | Concentration at which arrhythmia-like waveforms were observed (hiPSC-CMs [2]): 81 % of the ETPC
23 | O=c1[nH]c2ccccc2n1C1CCN(CCCC(c2ccc(F)cc2)c2ccc(F)cc2)CC1 [Pimozide] | decreased the activity of cardiomyocytes at a concentration higher than ETPC | decrease BPM | caused arrhythmia-like waveforms | 
24 | C=C[C@H]1C[N@@]2CC[C@H]1C[C@@H]2[C@@H](O)c1ccnc2ccc(OC)cc12 [Quinidine] | decreased cell activity at concentrations less than ETPC | BPM decrease at concentrations less than ETPC | induce arrhythmia-like waveforms | FPDc prolongation (in words) (hiPSC-CMs [2]): FPDc prolongation at concentrations lower than ETPC
25 | COc1ccccc1OCC(O)CN1CCN(CC(=O)Nc2c(C)cccc2C)CC1 (stereo not drawn) [Ranolazine] |  |  |  | Concentration at which FPDc prolongation was observed (hiPSC-CMs [2]): 51 % of the ETPC; Concentration at which arrhythmia-like waveforms were observed (hiPSC-CMs [2]): 15.4 times of the ETPC
26 | CC(C)NCC(O)c1ccc(NS(C)(=O)=O)cc1 (stereo not drawn) [Sotalol] |  | BPM decrease at concentrations less than ETPC | induce arrhythmia-like waveforms | FPDc prolongation (in words) (hiPSC-CMs [2]): FPDc prolongation at concentrations lower than ETPC
27 | CC/C(=C(\c1ccccc1)c1ccc(OCCN(C)C)cc1)c1ccccc1 [Tamoxifen] | decreased the activity of cardiomyocytes at a concentration higher than ETPC | BPM was decreased |  | Concentration at which arrhythmia-like waveforms were observed (hiPSC-CMs [2]): 142.9 times of the ETPC
28 | CC(C)(C)c1ccc(C(O)CCCN2CCC(C(O)(c3ccccc3)c3ccccc3)CC2)cc1 (stereo not drawn) [Terfenadine] | decreased the activity of cardiomyocytes at a concentration higher than ETPC | decrease BPM |  | 
29 | COc1cc2c(Nc3ccc(Br)cc3F)ncnc2cc1OCC1CCN(C)CC1 [Vandetanib] |  | BPM decrease at concentrations less than ETPC | induce arrhythmia-like waveforms | FPDc prolongation (in words) (hiPSC-CMs [2]): FPDc prolongation at concentrations higher than ETPC
30 | COc1ccc(CCN(C)CCCC(C#N)(c2ccc(OC)c(OC)c2)C(C)C)cc1OC (stereo not drawn) [Verapamil] | decreased the activity of cardiomyocytes at a concentration higher than ETPC |  |  | 
